Measurements: ChEMBL document CHEMBL4138042, “A Scaffold Merging Approach to Hsp90 C-terminal Inhibition: Synthesis and Evaluation of a Chimeric Library” (Medchemcomm, 2017)
Calls of active or inactive are those of the source. No cut-off for these calls is given here.

System: MCF7
Test: Effect on actin protein expression in human MCF7 cells at 0.5 and 10 fold antiproliferative IC50 incubated for 24 hrs by Western blotting method
Format: cell-based
Settings: mcf7, 24 h
In short: (§1)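 Treated MCF-7 cells were analysed by western blot for the Hsp90 clients HER2, CDK4, ER-α and cyclin D1. Actin served as the Hsp90-independent control protein.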
With `CN1CCC(Oc2ccc(-c3cccc(NC(=O)c4ccc(Br)cc4)c3)c(-c3cccc(C(F)(F)F)c3)c2)CC1` the Activity was “Non-Toxic”. With `CN1CCC(Oc2ccc(-c3ccc(NC(=O)c4ccc(Br)cc4)cc3)c(-c3cccc(C(F)(F)F)c3)c2)CC1` the Activity was “Non-Toxic”. In the case of `CN1CCC(Oc2ccc(-c3cccc(NC(=O)c4cn(Cc5ccccc5)nn4)c3)c(-c3cccc(C(F)(F)F)c3)c2)CC1`, the Activity is reported as “Non-Toxic”.

System: MCF7
Test: Induction of heat shock response in human MCF7 cells assessed as effect on Hsp70 protein levels at 0.5 and 10 fold antiproliferative IC50 incubated for 24 hrs by Western blotting method
Format: cell-based
Settings: mcf7, 24 h
With `CN1CCC(Oc2ccc(-c3cccc(NC(=O)c4ccc(Br)cc4)c3)c(-c3cccc(C(F)(F)F)c3)c2)CC1` the Activity was “Non-Toxic”. With `CN1CCC(Oc2ccc(-c3ccc(NC(=O)c4ccc(Br)cc4)cc3)c(-c3cccc(C(F)(F)F)c3)c2)CC1` the Activity was “Non-Toxic”. In the case of `CN1CCC(Oc2ccc(-c3cccc(NC(=O)c4cn(Cc5ccccc5)nn4)c3)c(-c3cccc(C(F)(F)F)c3)c2)CC1`, the Activity is reported as “Non-Toxic”.

System: not listed separately
Test: Inhibition of full length chicken Hsp90beta (1 to 728 amino acids)
Parameters: species or system Gallus gallus
Settings: not given
Work on `CO[C@@H]1[C@@H](OC(N)=O)[C@@H](O)[C@H](Oc2ccc3c(O)c(NC(=O)c4ccc(O)c(CC=C(C)C)c4)c(=O)oc3c2C)OC1(C)C` [NOVOBIOCIN] yielded an EC50 of 700 µM.

System: MCF7
Test: Antiproliferative activity in human MCF7 cells incubated for 72 hrs by MTS/PMS cell proliferation assay
Format: functional, cell-based
Settings: MCF7, 72 h
In short: (§2)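 Values are mean ± SD of at least three separate experiments, each run in triplicate.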
Molecule `CC(=O)Oc1ccc(C(=O)Nc2cccc(-c3ccc(OC4CCN(C)CC4)cc3-c3cccc(F)c3)c2)cc1CC=C(C)C` has an EC50 of 4.4 µM. `COc1cccc(-c2cc(C(=O)Nc3cccc(-c4ccc(OC5CCN(C)CC5)cc4)c3)ccc2OC)c1` showed an EC50 of 1.6 µM. For `CN1CCC(Oc2ccc(-c3ccc(NC(=O)c4ccc(C(C)(C)C)cc4)cc3)c(-c3cccc(C(F)(F)F)c3)c2)CC1`, the EC50 was 3 µM. `COc1cccc(-c2cc(C(=O)Nc3cccc(-c4ccc(OC5CCN(C)CC5)cc4-c4cccc(F)c4)c3)ccc2OC)c1` gave an EC50 of 4.2 µM. `COc1ccc(Cn2cc(C(=O)Nc3ccc(-c4ccc(OC5CCN(C)CC5)cc4-c4cccc(C(F)(F)F)c4)cc3)nn2)cc1` showed an EC50 of 0.9 µM. `CC(=O)Oc1ccc(C(=O)Nc2ccc(-c3ccc(OC4CCN(C)CC4)cc3-c3cccc(F)c3)cc2)cc1CC=C(C)C` gave an EC50 of 3.3 µM. Work on `CN1CCC(Oc2ccc(-c3cccc(NC(=O)c4ccc(Br)cc4)c3)c(-c3cccc(F)c3)c2)CC1` yielded an EC50 of 5.6 µM. With `CN1CCC(Oc2ccc(-c3cccc(NC(=O)c4ccc(Br)cc4)c3)c(-c3cccc(C(F)(F)F)c3)c2)CC1` the EC50 was 3.9 µM. With `CN1CCC(Oc2ccc(-c3ccc(NC(=O)c4cn(Cc5ccc([N+](=O)[O-])cc5)nn4)cc3)c(-c3cccc(C(F)(F)F)c3)c2)CC1` the EC50 was 1 µM. Molecule `CC(=O)Oc1ccc(C(=O)Nc2cccc(-c3ccc(OC4CCN(C)CC4)cc3-c3cccc(C(F)(F)F)c3)c2)cc1CC=C(C)C` has an EC50 of 3 µM. Molecule `CN1CCC(Oc2ccc(-c3ccc(NC(=O)c4ccc(Br)cc4)cc3)c(-c3cccc(C(F)(F)F)c3)c2)CC1` has an EC50 of 3.4 µM. Molecule `CN1CCC(Oc2ccc(-c3cccc(NC(=O)c4cn(Cc5ccccc5)nn4)c3)c(-c3cccc(C(F)(F)F)c3)c2)CC1` has an EC50 of 1.7 µM.

System: SK-BR-3
Test: Antiproliferative activity in human SKBR3 cells incubated for 72 hrs by MTS/PMS cell proliferation assay
Format: functional, cell-based
Settings: SK-BR-3, 72 h
In short: as §2
Work on `CC(=O)Oc1ccc(C(=O)Nc2cccc(-c3ccc(OC4CCN(C)CC4)cc3-c3cccc(F)c3)c2)cc1CC=C(C)C` yielded an EC50 of 3300 nM. `COc1cccc(-c2cc(C(=O)Nc3cccc(-c4ccc(OC5CCN(C)CC5)cc4)c3)ccc2OC)c1` gave an EC50 of 1500 nM. With `CN1CCC(Oc2ccc(-c3ccc(NC(=O)c4ccc(C(C)(C)C)cc4)cc3)c(-c3cccc(C(F)(F)F)c3)c2)CC1` the EC50 was 2400 nM. For `COc1cccc(-c2cc(C(=O)Nc3cccc(-c4ccc(OC5CCN(C)CC5)cc4-c4cccc(F)c4)c3)ccc2OC)c1`, the EC50 was 4100 nM. For `COc1ccc(Cn2cc(C(=O)Nc3ccc(-c4ccc(OC5CCN(C)CC5)cc4-c4cccc(C(F)(F)F)c4)cc3)nn2)cc1`, the EC50 was 500 nM. For `CC(=O)Oc1ccc(C(=O)Nc2ccc(-c3ccc(OC4CCN(C)CC4)cc3-c3cccc(F)c3)cc2)cc1CC=C(C)C`, the EC50 was 3200 nM. `CN1CCC(Oc2ccc(-c3cccc(NC(=O)c4ccc(Br)cc4)c3)c(-c3cccc(F)c3)c2)CC1` showed an EC50 of 5900 nM. Work on `CN1CCC(Oc2ccc(-c3cccc(NC(=O)c4ccc(Br)cc4)c3)c(-c3cccc(C(F)(F)F)c3)c2)CC1` yielded an EC50 of 3000 nM. Molecule `CN1CCC(Oc2ccc(-c3ccc(NC(=O)c4cn(Cc5ccc([N+](=O)[O-])cc5)nn4)cc3)c(-c3cccc(C(F)(F)F)c3)c2)CC1` has an EC50 of 800 nM. `CC(=O)Oc1ccc(C(=O)Nc2cccc(-c3ccc(OC4CCN(C)CC4)cc3-c3cccc(C(F)(F)F)c3)c2)cc1CC=C(C)C` gave an EC50 of 2900 nM. For `CN1CCC(Oc2ccc(-c3ccc(NC(=O)c4ccc(Br)cc4)cc3)c(-c3cccc(C(F)(F)F)c3)c2)CC1`, the EC50 was 3500 nM. `CN1CCC(Oc2ccc(-c3cccc(NC(=O)c4cn(Cc5ccccc5)nn4)c3)c(-c3cccc(C(F)(F)F)c3)c2)CC1` gave an EC50 of 2200 nM.

Molecular target: T1, Heat shock protein HSP90 (Homo sapiens) (UniProt P07900+P08238)
Test: Inhibition of HSP90 in human PC3-MM2 cells expressing luciferase assessed as reduction in heat-denatured lucifearse refolding incubated for 1 hr by luciferase rematuration assay
Format: cell-based
Settings: not given
In short: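 PC3-MM2 cells expressing firefly luciferase were heated to denature luciferase, then incubated with DMSO or test compound. Luciferase activity was then measured to gauge refolding. Read-out is RLU relative to DMSO, given as mean ± SD of at least two separate experiments run in triplicate.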
For `COc1ccc(Cn2cc(C(=O)Nc3ccc(-c4ccc(OC5CCN(C)CC5)cc4-c4cccc(C(F)(F)F)c4)cc3)nn2)cc1`, the inhibition was “Active”. For `CN1CCC(Oc2ccc(-c3cccc(NC(=O)c4ccc(Br)cc4)c3)c(-c3cccc(F)c3)c2)CC1`, the inhibition was “Active”. In the case of `CN1CCC(Oc2ccc(-c3cccc(NC(=O)c4ccc(Br)cc4)c3)c(-c3cccc(C(F)(F)F)c3)c2)CC1`, the inhibition is reported as “Active”. With `CN1CCC(Oc2ccc(-c3ccc(NC(=O)c4cn(Cc5ccc([N+](=O)[O-])cc5)nn4)cc3)c(-c3cccc(C(F)(F)F)c3)c2)CC1` the inhibition was “Active”. For `CN1CCC(Oc2ccc(-c3ccc(NC(=O)c4ccc(Br)cc4)cc3)c(-c3cccc(C(F)(F)F)c3)c2)CC1`, the inhibition was “Active”. With `CN1CCC(Oc2ccc(-c3cccc(NC(=O)c4cn(Cc5ccccc5)nn4)c3)c(-c3cccc(C(F)(F)F)c3)c2)CC1` the inhibition was “Active”.

Molecular target: T1, Heat shock protein HSP90 (Homo sapiens)
Test: Inhibition of HSP90 in human MCF7 cells assessed as reduction in CDK4 protein level incubated for 24 hrs by Western blotting method
Format: cell-based
Settings: not given
In short: as §1
For `CN1CCC(Oc2ccc(-c3cccc(NC(=O)c4ccc(Br)cc4)c3)c(-c3cccc(C(F)(F)F)c3)c2)CC1`, the inhibition was “Dose-dependent effect”. For `CN1CCC(Oc2ccc(-c3ccc(NC(=O)c4ccc(Br)cc4)cc3)c(-c3cccc(C(F)(F)F)c3)c2)CC1`, the inhibition was “Dose-dependent effect”. In the case of `CN1CCC(Oc2ccc(-c3cccc(NC(=O)c4cn(Cc5ccccc5)nn4)c3)c(-c3cccc(C(F)(F)F)c3)c2)CC1`, the inhibition is reported as “Dose-dependent effect”.

Molecular target: T1, Heat shock protein HSP90 (Homo sapiens)
Test: Inhibition of HSP90 in human MCF7 cells assessed as reduction in HER2 protein level incubated for 24 hrs by Western blotting method
Format: cell-based
Settings: not given
In short: as §1
In the case of `CN1CCC(Oc2ccc(-c3cccc(NC(=O)c4ccc(Br)cc4)c3)c(-c3cccc(C(F)(F)F)c3)c2)CC1`, the inhibition is reported as “Dose-dependent effect”. With `CN1CCC(Oc2ccc(-c3ccc(NC(=O)c4ccc(Br)cc4)cc3)c(-c3cccc(C(F)(F)F)c3)c2)CC1` the inhibition was “Dose-dependent effect”. With `CN1CCC(Oc2ccc(-c3cccc(NC(=O)c4cn(Cc5ccccc5)nn4)c3)c(-c3cccc(C(F)(F)F)c3)c2)CC1` the inhibition was “Dose-dependent effect”.

System: MCF7
Test: Induction of heat shock response in human MCF7 cells assessed as effect on Hsp90 protein levels at antiproliferative 0.5 and 10 fold IC50 incubated for 24 hrs by Western blotting method
Format: cell-based
Settings: mcf7, 24 h
In the case of `CN1CCC(Oc2ccc(-c3cccc(NC(=O)c4ccc(Br)cc4)c3)c(-c3cccc(C(F)(F)F)c3)c2)CC1`, the Activity is reported as “Non-Toxic”. For `CN1CCC(Oc2ccc(-c3ccc(NC(=O)c4ccc(Br)cc4)cc3)c(-c3cccc(C(F)(F)F)c3)c2)CC1`, the Activity was “Non-Toxic”. In the case of `CN1CCC(Oc2ccc(-c3cccc(NC(=O)c4cn(Cc5ccccc5)nn4)c3)c(-c3cccc(C(F)(F)F)c3)c2)CC1`, the Activity is reported as “Non-Toxic”.

Molecular target: T1, Heat shock protein HSP90 (Homo sapiens)
Test: Inhibition of HSP90 in human MCF7 cells assessed as reduction in ERalpha protein level incubated for 24 hrs by Western blotting method
Format: cell-based
Settings: not given
In short: as §1
With `CN1CCC(Oc2ccc(-c3cccc(NC(=O)c4ccc(Br)cc4)c3)c(-c3cccc(C(F)(F)F)c3)c2)CC1` the inhibition was “Dose-dependent effect”. For `CN1CCC(Oc2ccc(-c3ccc(NC(=O)c4ccc(Br)cc4)cc3)c(-c3cccc(C(F)(F)F)c3)c2)CC1`, the inhibition was “Dose-dependent effect”. For `CN1CCC(Oc2ccc(-c3cccc(NC(=O)c4cn(Cc5ccccc5)nn4)c3)c(-c3cccc(C(F)(F)F)c3)c2)CC1`, the inhibition was “Dose-dependent effect”.

Molecular target: T1, Heat shock protein HSP90 (Homo sapiens)
Test: Inhibition of HSP90 in human MCF7 cells assessed as reduction in cyclin D1 protein level incubated for 24 hrs by Western blotting method
Format: cell-based
Settings: not given
In short: as §1
For `CN1CCC(Oc2ccc(-c3cccc(NC(=O)c4ccc(Br)cc4)c3)c(-c3cccc(C(F)(F)F)c3)c2)CC1`, the inhibition was “Dose-dependent effect”. With `CN1CCC(Oc2ccc(-c3ccc(NC(=O)c4ccc(Br)cc4)cc3)c(-c3cccc(C(F)(F)F)c3)c2)CC1` the inhibition was “Dose-dependent effect”. With `CN1CCC(Oc2ccc(-c3cccc(NC(=O)c4cn(Cc5ccccc5)nn4)c3)c(-c3cccc(C(F)(F)F)c3)c2)CC1` the inhibition was “Dose-dependent effect”.
